System: MS2 coat protein
Test: apparent Kd, MS2 coat protein; higher = weaker binding; RNA-MaP array
How it was run: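 For each design, the apparent Kd is the median of binding-curve fits across its clusters. Designs measured on fewer than 10 clusters were dropped. The RNAs were transcribed from sequenced DNA templates on an Illumina sequencing chip and incubated at room temperature, with or without input ligand, with fluorescently labeled MS2 coat protein at 1.5 nM to 3 μM.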

[1] = designed as: ON switch for flavin mononucleotide, no ligand
[2] = ligand present: flavin mononucleotide, designed as: ON switch for flavin mononucleotide
[3] = designed as: OFF switch for flavin mononucleotide, no ligand
[4] = ligand present: flavin mononucleotide, designed as: OFF switch for flavin mononucleotide

Row | Sequence | apparent Kd [1] | apparent Kd [2] | apparent Kd [3] | apparent Kd [4] | other results
1 | UGUUACAUGAGGAUCACCCAUGUCAGAUGGUCUGGCUAUUACAGAAGGAAUAAAGAACGUCGAGAUUAGGAUAUGUGUAGAUGA | 40.9 nM | 31.8 nM | – | – | –
2 | AGAAUGACAAAAUUGCAACAUGAGGAUCACCCAUGUGAUACAAGAAGGACAAACCGCUCAAGAGUGUAGGAUAUUGUGGAAAUC | 25.6 nM | 19.6 nM | – | – | –
3 | CACGAUCGUGAAGGAUAUCGACAUGAGGAUCACCCAUGUUACUCUUACAUCUAUGGUUCAAGUGCCGAGAAGGUCACAGAGGCA | – | – | 13.8 nM | 18 nM | –
4 | UAUAAGGGUCAGAAGGCAGUGGCGCAGAAUGACUGAGGAUAUGAUAACCGGUAAUUUAACAUGAGGAUCACCCAUGUCUACAAC | 11.7 nM | 10.2 nM | – | – | –
5 | GUUUUGCGAAUAGGAUAUAGUAAUGAUUCAGGAAGCCUGAACAUGAGGAUCACCCAUGUGCCAUCCUAGAAGGAUUCGCACGUG | 359 nM | 186 nM | – | – | –
6 | UAAUCCAACUCGUAAUGACAUGAGGAUCACCCAUGUGAGCGUGAGGAUAUUGUAAGCUAGGAGGUCAAGAAGGCACGCCAGGAG | – | – | 9.1 nM | 10 nM | –
7 | AGAAGGGACGAGAAGGUACGAUCGAGUAAACUAUGAUAUGGGCACAUGAGGAUCACCCAUGUAUGUAAGGAUAUCGCAUCUCCA | 50.5 nM | 41.1 nM | – | – | –
8 | GUGAACGUCAAAGGAUAUGUCGGAACUGCUAGAACAGAAGGUUGGGAAUCGGAUUGGUUGCACAUGAGGAUCACCCAUGUUGAG | 443 nM | 264 nM | – | – | –
9 | GCUGCCUGGACAUGAGGAUCACCCAUGUGGACAAUACUGGCUUAGGAUAUUUGAUUGAAGUUUGGAAAGAAGGAAGCAUACAGC | – | – | 9.17 nM | 8.14 nM | –
10 | AAGGAGGAGCAAGGAUAUCAGUGUAUACGCCACAUGAGGAUCACCCAUGUCCGGAGCGAGAUUCCUGAGAAGGUGCCGCCUAGC | 7.25 nM | 6.47 nM | – | – | –
11 | CCCAGGAUUCAAGGAUAUCGCAAUGAACAUGAGGAUCACCCAUGUUUCUACCCCUCAGCGCACGGCGAGAAGGUGACUUUAGCG | – | – | 12.8 nM | 12.3 nM | –
12 | CCAGGUUGAAUAGGAUAUCGAGUCCGUCACAUGAGGAUCACCCAUGUAUGCCAAGCUAGAGCGUGCGAGAAGGAUUAGGCCAUC | – | 15.5 nM | – | – | –
13 | UAGUAGUAAGGAUAUGCGGCACCGACGCCUCCGAACCGCGGGCAGAAGGUACAUGAGGAUCACCCAUGUGGGUA | – | – | 169 nM | 116 nM | –
14 | UCACUGUUAGGAUAUCUCAUAGCAGUAGGUCAGCUAUUUUGAGAGAAGGAACAUGAGGAUCACCCAUGUAAAUA | – | – | 19.6 nM | 84.7 nM | –
15 | GGAGUUCUAGGAUAUAAUUCGUGGUACAUGAGGAUCACCCAUGUCGCUGAUGCAUCGCCUUUAGAAGGAGAGAUCU | – | – | 9.03 nM | 9.49 nM | –
16 | CGCCCGUACUCAGGAUAUCGAAGUACGAGCCAAAUUAUGUCGGACAUGAGGAUCACCCAUGUGGGCGAGAAGGGAGAACGUGCG | – | – | 29.4 nM | 16.4 nM | –
17 | GACUACAUAGUCAGGAUAUGUGAUUAAUAAUAUCAACAGAAGGGACAUGAGGAUCACCCAUGUGUGCGAGUGGA | – | – | 14.5 nM | 33.2 nM | –
18 | GGUGAUUUCCGACGUUUACAUGAGGAUCACCCAUGUAGGUAGAAGGAUAUGUGUAAAAUUGAUAAACAGAAGGUCUUCCGAAUA | – | – | 12.2 nM | 49.3 nM | –
19 | UCGGUUUGUGCAGGAUAUGCUUACACCCUAGAGGCAGAAGGGCAUAUCACAUGAGGAUCACCCAUGUACAAUCGUCCAAGGGCA | 29.8 nM | 23.4 nM | – | – | –
20 | AGUCUUCUCGUAAGGAUAUUUAGGAAUUCAUCUCCAAAGAAGGUACAUGAGGAUCACCCAUGUGAAGGGCUUUU | – | – | 12.8 nM | 24.8 nM | –
21 | AACAGUAUUAUAGAUACCAGCAGGUCAUAAGACAUGAGGAUCACCCAUGUGAAUGAGGUAUGCCCUUGGCAGCUAUGAGGUCCUC | – | – | – | – | apparent Kd (designed as: ON switch for theophylline, no ligand): 173 nM; apparent Kd (ligand present: theophylline, designed as: ON switch for theophylline): 128 nM
22 | CGUAUACAUGAGGAUCACCCAUGUACUCCCGUGUAAGGCGAGAAGGAUAUGUUCCCGGCUACUUAACAGAAGGUCUUGGCGCUU | – | – | 14.9 nM | 11.2 nM | –
23 | ACACACAUGAGGAUCACCCAUGUCUAUAUACGAGGACCGGUACGGCCGCCACUCGUGAGAUCGCGAGAGACAGCUUUGGGCUAGU | – | – | – | – | apparent Kd (designed as: ON switch for tryptophan, no ligand): 14.6 nM; apparent Kd (ligand present: tryptophan, designed as: ON switch for tryptophan): 19.2 nM
24 | UGAAAUUUGGAGAAGGGACGCACGUGGUAGUGGCUACAUGAGGAUCACCCAUGUUAAUUGAUCAGUCAGGAUAUCCGGUUGUUC | – | – | 18.1 nM | 22.1 nM | –
25 | UCCAUACGGUAGGAUAUAUGUACCCAGAAGGGCAUAGAAGGACCCACAUGAGGAUCACCCAUGUUCCUUUGGUG | – | – | 24.4 nM | 30.5 nM | –
26 | GUCUGGAUGUAGGAUAUGUGUCCGUGCUAGGGUACAGAAGGACAGACAUGAGGAUCACCCAUGUGGAUCAACCG | – | – | 22.6 nM | 38.2 nM | –
